Experimental data of several laboratories.
Each line is one published result; the experiments were not run side by side.
TMEM97: Sigma intracellular receptor 2 (TMEM97, Homo sapiens, UniProt Q5BJF2)
Serine protease HTRA1 S328A: Serine protease HTRA1 (Homo sapiens, UniProt Q92743, S328A)
tspO: tspO (Cereibacter sphaeroides, UniProt Q9RFC8)

| Compound | target | assay | conditions | measurement | value |
| --- | --- | --- | --- | --- | --- |
| Cc1cccc(CN2CCN(C(c3ccccc3)c3ccc(Cl)cc3)CC2)c1 (centres unmarked) | TMEM97 | ligand displacement, radioligand |  | Ki | > 10 µM |
| CC[C@@H]1SC2(CCN(C)CC2)NC1=O | Muscarinic acetylcholine receptor M3 (CHRM3, Homo sapiens, UniProt P20309) | calcium signal, agonist |  | EC50 | 0.0328 µM |
| CC(C)C[C@H](NC(=O)[C@H](CC(=O)O)NC(=O)[C@H](CC(=O)O)NC(=O)[C@H](CC(=O)O)NC(=O)[C@@H](NC(=O)[C@H](Cc1c[nH]c2ccccc12)NC(=O)[C@@H](N)CCC(=O)O)[C@@H](C)O)C(=O)N[C@@H](CO)C(=O)N[C@H](C(=O)N[C@@H](CC(C)C)C(=O)N[C@@H](C)C(=O)O)C(C)C | Serine protease HTRA1 S328A | binding, ITC | pH 8 | Kd | 20.5 µM |
| Cc1cc2c(C(C)C)c(O)c(O)c(C=O)c2c(O)c1-c1c(C)cc2c(C(C)C)c(O)c(O)c(C=O)c2c1O | tspO | binding, fluorescence |  | Kd | 6 µM |
| OCCN1CCN(CCCN2c3ccccc3C=Cc3ccccc32)CC1 | TMEM97 | ligand displacement, radioligand |  | Ki | 0.126 µM |
| CC(C)(NC(=O)O[C@@H]1CN2CCC1CC2)c1csc(-c2ccc(F)cc2)n1 | Lysosomal acid glucosylceramidase (GBA1, Homo sapiens, UniProt P04062) | enzyme activity, inhibitor |  | IC50 | > 300 µM |
| CCC(C)N(C)C(=O)c1cc2ccccc2c(-c2ccccc2Cl)n1 (centres unmarked) | tspO | binding, fluorescence |  | Kd | 10 µM |
| CC[C@H](C)[C@H](NC(=O)[C@H](Cc1c[nH]c2ccccc12)NC(=O)[C@H](C)NC(=O)[C@H](C)NC(=O)[C@H](Cc1ccc(O)cc1)NC(=O)[C@@H](N)CO)C(=O)N[C@@H](CC(=O)O)C(=O)N[C@@H](CO)C(=O)N[C@H](C(=O)N[C@@H](CC(C)C)C(=O)N[C@@H](C)C(=O)O)C(C)C | Serine protease HTRA1 S328A | binding, ITC | pH 8 | Kd | 3.9 µM |
| CC(C)C[C@H](NC(=O)[C@H](Cc1ccccc1)NC(=O)c1cnccn1)B(O)O | Serine protease HTRA2, mitochondrial (HTRA2, Homo sapiens, UniProt O43464) | enzyme activity, inhibitor |  | IC50 | > 33 µM |
| CN(CCCN1c2ccccc2CCc2ccccc21)CC(=O)c1ccc(Cl)cc1 | TMEM97 | ligand displacement, radioligand |  | Ki | 2.01 µM |
| CC[C@H](C)[C@H](NC(=O)[C@H](Cc1ccccc1)NC(=O)[C@H](CC(=O)O)NC(=O)[C@H](CCCNC(=N)N)NC(=O)[C@@H](NC(=O)[C@H](C)NC(=O)[C@H](CC(C)C)NC(=O)[C@H](CC(N)=O)NC(=O)[C@H](CC(=O)O)NC(=O)[C@H](CC(C)C)NC(=O)[C@@H](NC(=O)[C@@H](NC(=O)[C@H](CO)NC(=O)[C@H](CCSC)NC(=O)[C@H](CCC(=O)O)NC(=O)[C@H](CC(=O)O)NC(=O)[C@H](CO)NC(=O)[C@H](Cc1ccccc1)NC(=O)[C@H](CO)NC(=O)CNC(=O)[C@H](CC(=O)O)NC(=O)[C@H](C)NC(=O)[C@@H](N)Cc1c[nH]cn1)[C@@H](C)O)[C@@H](C)CC)[C@@H](C)O)C(=O)N[C@@H](CC(N)=O)C(=O)N[C@@H](Cc1c[nH]c2ccccc12)C(=O)N[C@@H](CC(C)C)C(=O)N[C@H](C(=O)N[C@@H](CCC(N)=O)C(=O)N[C@H](C(=O)N[C@@H](CCCCN)C(=O)N[C@H](C(=O)N[C@H](C(=O)N[C@@H](CC(=O)O)C(=O)O)[C@@H](C)O)[C@@H](C)CC)[C@@H](C)O)[C@@H](C)CC | Glucagon receptor (GCGR, Homo sapiens, UniProt P47871) | reporter gene, agonist, luciferase |  | EC50 | > 1 µM |
| CC(C)(C)[C@]1(O)CCN2C[C@@H]3c4ccccc4CCc4cccc(c43)[C@H]2C1 | TMEM97 | ligand displacement, radioligand |  | Ki | 4.79 µM |
| CC[C@H](C)[C@H](NC(=O)[C@H](C)NC(=O)[C@H](CCCNC(=N)N)NC(=O)[C@H](CC(C)C)NC(=O)[C@@H](N)Cc1ccccc1)C(=O)N[C@@H](CCCNC(=N)N)C(=O)N1CCC[C@H]1C(=O)N[C@@H](CCCCN)C(=O)O | B1 bradykinin receptor (Rattus norvegicus, UniProt P97583) | ligand displacement, radioligand | cell membranes | IC50 | 0.74 µM |
| CCCN(CCC)CCc1ccc(OC)c(OCCc2ccccc2)c1 | TMEM97 | ligand displacement, radioligand |  | Ki | 0.0827 µM |
| O=c1c(O)c(-c2ccc(O)c(O)c2)oc2cc(O)ccc12 | Ribosomal protein S6 kinase beta-1 (RPS6KB1, Homo sapiens, UniProt P23443) | cell-free assay, competition with immobilised ligand |  | Kd | 0.94 µM |
| CC(C)C[C@H](NC(=O)[C@H](CC(=O)O)NC(=O)[C@H](CC(=O)O)NC(=O)[C@H](CC(=O)O)NC(=O)[C@@H](NC(=O)[C@H](Cc1c[nH]c2ccccc12)NC(=O)[C@@H](N)CCC(=O)O)[C@@H](C)O)C(=O)N[C@@H](CO)C(=O)N[C@H](C(=O)N[C@@H](CC(=O)O)C(=O)N[C@@H](C)C(=O)O)C(C)C | Serine protease HTRA1 S328A | binding, ITC | pH 8 | Kd | 25.6 µM |
| NC[C@@H]1[C@H]2CN3C(=O)c4cccn4[C@@H]4NC(N)=N[C@@]43[C@@H]2[C@]2(N=C(N)N[C@H]2O)[C@H]1Cl (racemic) | Proteasome subunit beta type-8, chymotrypsin-like site (PSMB8, Homo sapiens, UniProt P28062) | enzyme activity, inhibitor |  | IC50 | 4.8 µM |
